Measured values taken from ChEMBL document CHEMBL3865794, “Novel securinine derivatives as topoisomerase I based antitumor agents” (Eur J Med Chem, 2016).

What was measured:
[1] = Growth inhibition of human SH-SY5Y cells after 72 hrs by MTT assay; assay type: functional, cell-based
In short: (§1)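 Cells seeded at 5 × 10³ per well and incubated overnight in medium with 10% FBS. Medium then replaced with fresh medium containing compound at […] for 72 h. MTT (5 mg/mL stock, 20 µL per well) added for 4 h at 37 °C, formazan dissolved in DMSO, absorbance read at 570 nm. Each dose run in parallel triplicate. IC50 taken from mean absorbance versus concentration curves.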

[2] = Growth inhibition of human HepG2 cells after 72 hrs by MTT assay; assay type: functional, cell-based; in short: as §1
[3] = Growth inhibition of human A549 cells after 72 hrs by MTT assay; assay type: functional, cell-based; in short: as §1
[4] = Growth inhibition of human HeLa cells after 72 hrs by MTT assay; assay type: functional, cell-based; in short: as §1
[5] = target: T1, DNA topoisomerase 1 (Homo sapiens) (UniProt P11387); experiment: Inhibition of DNA topoisomerase 1 (unknown origin) assessed as reduction in relaxation of supercoiled pBR322 plasmid DNA at 100 uM incubated for 30 mins by agarose gel electrophoresis relative to control
T1 sequence (whole entry): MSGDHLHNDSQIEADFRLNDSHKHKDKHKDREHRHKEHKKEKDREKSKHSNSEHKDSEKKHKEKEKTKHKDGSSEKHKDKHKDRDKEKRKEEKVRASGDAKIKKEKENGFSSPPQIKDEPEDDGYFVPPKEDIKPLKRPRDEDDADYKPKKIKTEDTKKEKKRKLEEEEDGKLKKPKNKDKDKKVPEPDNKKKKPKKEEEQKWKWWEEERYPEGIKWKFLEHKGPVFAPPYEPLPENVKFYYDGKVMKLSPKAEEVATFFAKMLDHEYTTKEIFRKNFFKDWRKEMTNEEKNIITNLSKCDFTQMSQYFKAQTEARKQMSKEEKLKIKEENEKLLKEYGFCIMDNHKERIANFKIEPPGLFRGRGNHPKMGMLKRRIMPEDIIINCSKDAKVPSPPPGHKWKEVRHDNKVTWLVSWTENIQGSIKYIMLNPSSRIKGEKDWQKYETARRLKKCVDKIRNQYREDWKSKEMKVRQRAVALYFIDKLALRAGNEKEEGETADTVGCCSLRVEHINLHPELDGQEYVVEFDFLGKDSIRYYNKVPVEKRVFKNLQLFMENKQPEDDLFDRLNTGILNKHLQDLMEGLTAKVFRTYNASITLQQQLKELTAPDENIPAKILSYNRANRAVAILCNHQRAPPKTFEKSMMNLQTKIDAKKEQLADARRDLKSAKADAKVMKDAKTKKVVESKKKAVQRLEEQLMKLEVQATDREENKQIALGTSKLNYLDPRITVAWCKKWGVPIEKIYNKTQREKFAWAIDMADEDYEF
In short: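 Supercoiled pBR322 DNA incubated with Topo I in the presence or absence of compound for 30 min at 37 °C. Reaction stopped with dye solution of bromophenol blue, xylene cyanol and glycerol. Products run on 1% agarose in 1× TAE for 40 min, then EB-stained and UV-imaged. Inhibition rate derived from gel gray-scale analysis relative to control. Camptothecin served as positive control.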

Row | SMILES | IC50 ([1]; Homo sapiens, SH-SY5Y, 72 h) [µM] | IC50 ([2]; Homo sapiens, HepG2, 72 h) [µM] | IC50 ([3]; Homo sapiens, A549, 72 h) [µM] | IC50 ([4]; Homo sapiens, HeLa, 72 h) [µM] | inhibition [5] [%] | IC50 ([1]; sh-sy5y) [µM] | IC50 ([2]; hepg2) [µM] | IC50 ([3]; a549) [µM] | IC50 ([4]; hela) [µM]
1 | O=C1O[C@@]23C[C@@H](C=CC2=C1C(O)c1ccccc1[N+](=O)[O-])N1CCCC[C@@H]13 (stereo partly drawn) | 8.69 | 6.78 | 3.91 | 8.11 | 40.6 | – | – | – | –
2 | O=C1O[C@@]23C[C@@H](C=CC2=C1C(O)c1ccc(F)cc1)N1CCCC[C@@H]13 (stereo in doubt; 4a-2-a) | – | – | – | – | – | 19.1 | 10 | 4.95 | 12.8
3 | O=C1O[C@@]23C[C@@H](C=CC2=C1C(O)c1ccccc1F)N1CCCC[C@@H]13 (stereo partly drawn) | 22 | 10.1 | 6.89 | 13 | 42.3 | – | – | – | –
4 | O=C1O[C@@]23C[C@@H](C=CC2=C1C(O)c1cccc([N+](=O)[O-])c1)N1CCCC[C@@H]13 (stereo partly drawn) | 8.7 | 6.77 | 4.04 | 9.98 | 36.2 | – | – | – | –
5 | N#Cc1ccc(C(O)C2=C3C=C[C@@H]4C[C@@]3(OC2=O)[C@H]2CCCCN42)cc1 (stereo in doubt; 4a-5-a) | – | – | – | – | – | 18.9 | 14.1 | 6.2 | 13.1
6 | N#Cc1ccc(C(O)C2=C3C=C[C@@H]4C[C@@]3(OC2=O)[C@H]2CCCCN42)cc1 (stereo in doubt; 4a-5) [listing 1 of 2 here] | 18.9 | 14.2 | 6.22 | 13 | – | – | – | – | –
7 | O=C1O[C@@]23C[C@@H](C=CC2=C1C(O)c1ccccc1Br)N1CCCC[C@@H]13 (stereo partly drawn) | 23.1 | 12.6 | 7.11 | 12.7 | 39.2 | – | – | – | –
8 | O=C1O[C@@]23C[C@@H](C=CC2=C1C(O)c1ccccc1Cl)N1CCCC[C@@H]13 (stereo partly drawn) | 19.9 | 9.16 | 7.01 | 10.4 | 42.4 | – | – | – | –
9 | N#Cc1ccc(C(O)C2=C3C=C[C@@H]4C[C@@]3(OC2=O)[C@H]2CCCCN42)cc1 (stereo in doubt; 4a-5-b) | – | – | – | – | – | 18.9 | 14.1 | – | 12.1
10 | O=C1O[C@@]23C[C@@H](C=CC2=C1C(O)c1ccc(F)cc1)N1CCCC[C@@H]13 (stereo in doubt; 4a-2) [listing 1 of 2 here] | – | – | – | – | 49.8 | – | – | – | –
11 | N#Cc1ccc(C(O)C2=C3C=C[C@@H]4C[C@@]3(OC2=O)[C@H]2CCCCN42)cc1 (stereo in doubt; 4a-5) [listing 2 of 2 here] | – | – | – | – | 45.7 | – | – | – | –
12 | O=C1O[C@@]23C[C@@H](C=CC2=C1C(O)c1ccccc1)N1CCCC[C@@H]13 (stereo partly drawn) | 25.4 | 20.1 | 7.05 | 21.4 | 24 | – | – | – | –
13 | O=C1O[C@@]23C[C@@H](C=CC2=C1C(O)c1ccc(Br)cc1)N1CCCC[C@@H]13 (stereo in doubt; 4a-4) | 22.3 | 14.1 | 6.32 | 12.8 | – | – | – | – | –
14 | O=C1O[C@@]23C[C@@H](C=CC2=C1C(O)c1ccc(F)cc1)N1CCCC[C@@H]13 (stereo in doubt; 4a-2) [listing 2 of 2 here] | 19.8 | 10.1 | 5.01 | 12.8 | – | – | – | – | –
15 | O=C1O[C@@]23C[C@@H](C=CC2=C1C(O)c1ccc(Cl)cc1)N1CCCC[C@@H]13 (stereo in doubt; 4a-3) | – | – | – | – | 48.9 | – | – | – | –
16 | O=C1O[C@@]23C[C@@H](C=CC2=C1C(O)c1ccc(Cl)cc1)N1CCCC[C@@H]13 (stereo in doubt; 4a-3-b) | – | – | – | – | – | 19.9 | – | 6.2 | 12.5
17 | N#Cc1ccccc1C(O)C1=C2C=C[C@@H]3C[C@@]2(OC1=O)[C@H]1CCCCN31 (stereo partly drawn) | 21.9 | 11.1 | 7.01 | 14.9 | 38.4 | – | – | – | –
18 | COc1ccc(C(O)C2=C3C=C[C@@H]4C[C@@]3(OC2=O)[C@H]2CCCCN42)cc1 (stereo partly drawn) | 22.5 | 17.8 | 10 | 10 | 31.6 | – | – | – | –
19 | O=C1O[C@@]23C[C@@H](C=CC2=C1C(O)c1ccc(C(F)(F)F)cc1)N1CCCC[C@@H]13 (stereo in doubt; 4a-6-a) | – | – | – | – | – | 8.27 | 2.23 | 2.78 | 8.8
